Measurements from paper PMC4874899 (Cell chemical biology, 2016).

Legend:
cells [1] = test: Cytosolic penetration / endosomal escape by fluorescence microscopy; assay type: cell-based; conditions: retro-2 20 µM, 30 min prior to dfTAT (3 µM, 1 h)
Summary of the method: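 Cells at 80–90% confluency (48 h) pretreated 30 min with 20 µM retro-2, then 3 µM dfTAT for 1 h at 37 °C in serum-free L-15. Washed with heparin-containing L-15 (1 mg/mL); SYTOX (5 µM) stained cells excluded. Imaged at 37 °C; % nucleoli-positive cells of bright-field total, >500 cells per experiment, triplicates; t-test.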

[2] = tested on: mEmerald-TGOLN2 transport; test: Retrograde transport of the TGN marker mEmerald-TGOLN2; assay type: cell-based; conditions: retro-2 20 µM
cells [3] = conditions: ref Gao et al., 2009; Gillmeister et al., 2011; Lee et al., 2010; cited from earlier work
[4] = tested on: L.E. LUVs (77:19:4 BMP:PC:PE); conditions: monomeric TAT; ref Yang et al., 2010; cited from earlier work

Which results are given for `Cc1ccc(C=Nc2ccccc2C(=O)Nc2ccccc2)s1` [retro-2]?
effect on dfTAT-mediated endosomal escape (cells [1]): had no effect on dfTAT-mediated escape; inhibition of transport of TGN marker mEmerald-TGOLN2 [2]: capable of inhibiting the transport

With RKKRRQRRR [TAT] as the compound, how does the “escape from the endocytic pathway” value (cells [3]) read?
Its value is “only at a very low efficiency”.

And the “effect on BMP-containing liposomes” value [4]?
Its value is “leaky fusion”.
